Source: ChEMBL document CHEMBL1148948, “Biotransformation of nobiletin by Aspergillus niger and the antimutagenic activity of a metabolite, 4'-hydroxy-5,6,7,8,3'-pentamethoxyflavone” (2004)
Activity calls are given as the source filed them.

Experiments:
Format in all cases: functional, organism-based
Conditions in all cases: Salmonella enterica subsp. enterica serovar Typhimurium
Salmonella typhimurium [1] = assay: Antimutagenic activity in Salmonella Typhimurium TA1535 carrying pSK1002 containing umuC'-lacZ fused gene assessed as suppression of furyfuramide-induced SOS response to alteration in DNA synthesis measured by beta-galactosidase activity by Umu test
Summary of the method: (§1)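 S. typhimurium TA1535/pSK1002 (umuC′-′lacZ fusion on the plasmid). The overnight culture was diluted 50-fold in fresh TGA medium and grown at 37 °C to A600 0.25-0.30. SOS induction was read as β-galactosidase activity in Miller units. The S9 mix used rat liver S9 (phenobarbital/5,6-benzoflavone-pretreated males) with G-6-P, NADH and NADPH cofactors.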

Salmonella typhimurium [2] = assay: Antimutagenic activity in Salmonella Typhimurium TA1535 carrying pSK1002 containing umuC'-lacZ fused gene assessed as suppression of MeIQ-induced SOS response to alteration in DNA synthesis measured by beta-galactosidase activity by Umu test; summary of the method: as §1
Salmonella typhimurium [3] = assay: Antimutagenic activity in Salmonella Typhimurium TA1535 carrying pSK1002 containing umuC'-lacZ fused gene assessed as suppression of Trp-P-1-induced SOS response to alteration in DNA synthesis measured by beta-galactosidase activity by Umu test; summary of the method: as §1
Salmonella typhimurium [4] = assay: Antimutagenic activity in Salmonella Typhimurium TA1535 carrying pSK1002 containing umuC'-lacZ fused gene assessed as suppression of 0.1 j/M2 UV light-induced SOS response to alteration in DNA synthesis measured by beta-galactosidase activity by Umu test; summary of the method: as §1

Measured: Activity

COc1ccc(-c2cc(=O)c3c(OC)c(OC)c(OC)c(OC)c3o2)cc1OC
active: all assays above
